# Laboratory results from the M2OR odorant receptor database.
# Experiments:
# Conditions in all cases: stereoisomer not certain
# UniProt Q8VGP6 = target: T1, UniProt Q8VGP6
# T1 sequence (whole entry): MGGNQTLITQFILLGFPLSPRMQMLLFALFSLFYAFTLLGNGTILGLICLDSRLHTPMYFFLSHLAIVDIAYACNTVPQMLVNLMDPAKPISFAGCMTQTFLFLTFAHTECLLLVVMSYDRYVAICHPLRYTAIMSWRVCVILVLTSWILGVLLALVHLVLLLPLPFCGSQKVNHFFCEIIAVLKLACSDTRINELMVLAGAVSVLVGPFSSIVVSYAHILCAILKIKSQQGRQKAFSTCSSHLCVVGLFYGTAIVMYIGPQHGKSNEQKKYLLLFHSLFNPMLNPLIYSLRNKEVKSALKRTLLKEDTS
# In short: (§1)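 Each entry records the cell line, G-protein, co-transfected protein and tags used. Methods varied with the source, often transient luciferase assays in mammalian cell lines. A receptor–molecule pair is called responsive (active) if the original authors judged its signal statistically different from baseline and non-responsive (inactive) otherwise.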
# UniProt Q8VGQ3 = target: T2, UniProt Q8VGQ3
# T2 sequence (whole entry): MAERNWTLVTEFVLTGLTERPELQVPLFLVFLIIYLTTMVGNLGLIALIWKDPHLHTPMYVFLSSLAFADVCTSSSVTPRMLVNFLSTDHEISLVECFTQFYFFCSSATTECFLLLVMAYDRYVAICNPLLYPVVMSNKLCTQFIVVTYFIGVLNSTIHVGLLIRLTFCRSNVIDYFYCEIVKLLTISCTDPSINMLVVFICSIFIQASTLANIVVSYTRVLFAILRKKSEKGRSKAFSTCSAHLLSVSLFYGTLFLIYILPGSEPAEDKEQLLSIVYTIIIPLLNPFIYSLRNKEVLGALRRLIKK
# In short: as §1
# UniProt Q8VGT4 = target: T3, UniProt Q8VGT4
# T3 sequence (whole entry): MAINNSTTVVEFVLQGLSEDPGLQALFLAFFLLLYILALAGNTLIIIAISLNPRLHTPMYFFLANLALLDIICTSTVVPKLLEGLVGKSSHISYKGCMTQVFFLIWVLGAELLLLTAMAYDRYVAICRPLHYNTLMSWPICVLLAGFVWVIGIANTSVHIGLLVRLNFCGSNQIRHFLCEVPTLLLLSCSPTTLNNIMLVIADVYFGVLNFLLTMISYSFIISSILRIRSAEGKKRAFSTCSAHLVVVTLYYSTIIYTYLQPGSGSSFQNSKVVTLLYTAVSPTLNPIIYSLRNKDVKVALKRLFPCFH
# In short: as §1
# UniProt Q8VGU3 = target: T4, UniProt Q8VGU3
# T4 sequence (whole entry): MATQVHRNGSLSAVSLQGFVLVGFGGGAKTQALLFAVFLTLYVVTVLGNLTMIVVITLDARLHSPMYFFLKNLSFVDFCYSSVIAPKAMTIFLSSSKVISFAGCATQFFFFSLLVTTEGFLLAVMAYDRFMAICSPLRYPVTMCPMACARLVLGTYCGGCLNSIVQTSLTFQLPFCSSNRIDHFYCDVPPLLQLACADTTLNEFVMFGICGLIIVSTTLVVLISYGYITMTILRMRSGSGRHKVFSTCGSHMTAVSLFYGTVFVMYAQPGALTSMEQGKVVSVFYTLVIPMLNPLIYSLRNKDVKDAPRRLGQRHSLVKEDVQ
# In short: as §1
# UniProt Q8VGV1 = target: T5, UniProt Q8VGV1
# T5 sequence (whole entry): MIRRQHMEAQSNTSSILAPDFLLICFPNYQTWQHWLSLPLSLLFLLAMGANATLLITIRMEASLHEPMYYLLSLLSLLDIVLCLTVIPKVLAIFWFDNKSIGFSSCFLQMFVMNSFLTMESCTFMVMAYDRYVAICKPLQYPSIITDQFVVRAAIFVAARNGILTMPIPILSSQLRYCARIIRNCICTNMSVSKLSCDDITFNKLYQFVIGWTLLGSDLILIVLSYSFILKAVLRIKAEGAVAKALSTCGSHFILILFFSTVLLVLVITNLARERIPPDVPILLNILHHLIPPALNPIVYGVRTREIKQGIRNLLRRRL
# In short: as §1
# UniProt Q8VGV7 = target: T6, UniProt Q8VGV7
# T6 sequence (whole entry): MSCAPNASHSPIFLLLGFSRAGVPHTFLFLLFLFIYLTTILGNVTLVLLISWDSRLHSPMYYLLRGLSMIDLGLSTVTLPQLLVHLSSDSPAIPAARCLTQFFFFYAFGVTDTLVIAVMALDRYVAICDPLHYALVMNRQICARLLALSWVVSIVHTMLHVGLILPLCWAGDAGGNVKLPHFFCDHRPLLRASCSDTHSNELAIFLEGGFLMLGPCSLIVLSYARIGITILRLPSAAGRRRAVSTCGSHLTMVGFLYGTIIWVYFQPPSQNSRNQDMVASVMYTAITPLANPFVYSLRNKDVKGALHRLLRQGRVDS
# In short: as §1
# UniProt Q8VGW5 = target: T7, UniProt Q8VGW5
# T7 sequence (whole entry): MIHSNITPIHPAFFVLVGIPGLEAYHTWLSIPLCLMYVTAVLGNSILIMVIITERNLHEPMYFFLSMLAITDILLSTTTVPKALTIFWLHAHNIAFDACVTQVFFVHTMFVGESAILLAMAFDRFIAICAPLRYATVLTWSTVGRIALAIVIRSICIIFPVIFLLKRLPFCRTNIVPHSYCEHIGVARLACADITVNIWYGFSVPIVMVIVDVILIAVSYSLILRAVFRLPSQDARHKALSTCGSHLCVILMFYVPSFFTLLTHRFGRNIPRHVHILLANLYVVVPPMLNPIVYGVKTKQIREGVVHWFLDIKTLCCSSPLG
# In short: as §1
# UniProt Q8VGX3 = target: T8, UniProt Q8VGX3
# T8 sequence (whole entry): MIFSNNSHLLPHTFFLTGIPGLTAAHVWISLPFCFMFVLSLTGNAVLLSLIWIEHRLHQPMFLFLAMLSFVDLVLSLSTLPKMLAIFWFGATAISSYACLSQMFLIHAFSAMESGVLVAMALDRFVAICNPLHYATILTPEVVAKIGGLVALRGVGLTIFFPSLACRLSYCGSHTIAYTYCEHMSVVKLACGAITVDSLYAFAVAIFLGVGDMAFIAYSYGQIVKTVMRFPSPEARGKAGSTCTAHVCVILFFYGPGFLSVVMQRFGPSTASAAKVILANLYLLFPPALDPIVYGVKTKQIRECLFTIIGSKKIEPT
# In short: as §1
# UniProt Q8VGX5 = target: T9, UniProt Q8VGX5
# T9 sequence (whole entry): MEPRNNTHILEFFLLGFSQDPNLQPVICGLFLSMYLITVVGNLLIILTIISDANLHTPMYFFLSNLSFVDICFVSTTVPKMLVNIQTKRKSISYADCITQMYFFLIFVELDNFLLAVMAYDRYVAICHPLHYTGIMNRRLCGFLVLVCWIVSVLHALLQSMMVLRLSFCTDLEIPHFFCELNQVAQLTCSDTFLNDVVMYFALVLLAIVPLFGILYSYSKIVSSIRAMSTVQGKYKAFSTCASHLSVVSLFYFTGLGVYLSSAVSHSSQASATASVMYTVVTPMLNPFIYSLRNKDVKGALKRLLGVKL
# In short: as §1
smiles,measurement,setting,value
CCCCCCCO,odorant receptor agonist call,UniProt Q8VGP6,active
same,odorant receptor agonist call,UniProt Q8VGQ3,inactive
same,odorant receptor agonist call,UniProt Q8VGT4,inactive
same,odorant receptor agonist call,UniProt Q8VGU3,inactive
same,odorant receptor agonist call,UniProt Q8VGV1,inactive
same,odorant receptor agonist call,UniProt Q8VGV7,inactive
same,odorant receptor agonist call,UniProt Q8VGW5,inactive
same,odorant receptor agonist call,UniProt Q8VGX3,inactive
same,odorant receptor agonist call,UniProt Q8VGX5,inactive
